Data as given in ChEMBL document CHEMBL2062523, “Synthesis and evaluation of the quorum sensing inhibitory effect of substituted triazolyldihydrofuranones” (Bioorg Med Chem, 2012).
≈ marks a conversion by molar mass, not a printed value. Calls of active or inactive are those of the source. No cut-off for these calls is given here.

Tests used:
[1] = system: Escherichia coli; assay: Antibacterial activity against Escherichia coli JB523 after 20 hrs by broth microdilution assay; assay type: functional; details: JB523, 20 h
Method in brief: (§1)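 EUCAST broth microdilution in triplicate, inoculum about 5 × 10^5 CFU/ml. Incubated 20 h at 37 °C, then OD590 read. Compounds from 100 mM DMSO stocks, diluted in water.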

[2] = system: Pseudomonas aeruginosa; assay: Agonist activity at Pseudomonas aeruginosa QSIS2 LasR-mediated quorum sensing co-expressing SacB1 assessed as luminescence after 24 hrs by reporter gene assay; assay type: functional
[3] = system: Pseudomonas aeruginosa; assay: Antagonist activity at Pseudomonas aeruginosa QSIS2 LasR-mediated quorum sensing co-expressing SacB1 assessed as inhibition of 3-oxo-C12-HSL-induced luminescence at 0.25 mM […] by reporter gene assay; assay type: functional
[4] = system: Pseudomonas aeruginosa; assay: Antagonist activity at Pseudomonas aeruginosa QSIS2 LasR-mediated quorum sensing co-expressing SacB1 assessed as inhibition of 3-oxo-C12-HSL-induced luminescence at 1 mM […] by reporter gene assay; assay type: functional
[5] = system: Burkholderia cenocepacia; assay: Antibacterial activity against Burkholderia cenocepacia LMG16656 after 20 hrs by broth microdilution assay; assay type: functional; details: LMG16656, 20 h; method in brief: as §1
[6] = system: Pseudomonas aeruginosa; assay: Antimicrobial activity against Pseudomonas aeruginosa PAO1 assessed as inhibition of biofilm formation at 1 mM after 24 hrs by crystal violet staining; assay type: functional; details: for inhibition at 1000 µM: PAO1, 24 h
Method in brief: (§2)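 Overnight MH cultures resuspended in 2× MH at OD590 0.1 and mixed 1:1 with compound or water. Adhesion 4 h at 37 °C without agitation, then washed with saline. Refilled with 2× MH plus compound and incubated 20 h at 37 °C. Methanol-fixed, crystal violet stained, eluted with 33% acetic acid, A590 read. Expressed as % of untreated biofilm; n ≥ 24.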

[7] = system: Pseudomonas aeruginosa; assay: Antibacterial activity against Pseudomonas aeruginosa QSIS2 after 20 hrs by broth microdilution assay; assay type: functional; details: QSIS2, 20 h; method in brief: as §1
[8] = system: Pseudomonas aeruginosa; assay: Agonist activity at Pseudomonas aeruginosa QSIS2 LasR-mediated quorum sensing coexpressing SacB1 assessed as […] by reporter gene assay; assay type: functional
[9] = system: Pseudomonas aeruginosa; assay: Agonist activity at Pseudomonas aeruginosa QSIS2 LasR-mediated quorum sensing co-expressing SacB1 assessed as luminescence at 0.25 mM after 24 hrs by reporter gene assay; assay type: functional
[10] = target: T1, Transcriptional activator protein LuxR (Aliivibrio fischeri) (UniProt P12746); assay: Antagonist activity at Vibrio fischeri LuxR-mediated quorum sensing expressed in Escherichia coli JB523 assessed as inhibition of C6-HSL-induced GFP expression at 1 mM after 24 hrs by reporter gene assay; assay type: functional
T1 sequence (whole entry): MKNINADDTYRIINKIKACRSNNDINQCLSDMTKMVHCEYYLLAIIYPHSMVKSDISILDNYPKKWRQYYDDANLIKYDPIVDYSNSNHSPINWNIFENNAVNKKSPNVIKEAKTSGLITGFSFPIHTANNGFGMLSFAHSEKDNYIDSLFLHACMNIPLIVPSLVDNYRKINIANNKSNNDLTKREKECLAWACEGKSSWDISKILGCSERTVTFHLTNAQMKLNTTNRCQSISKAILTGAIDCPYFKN
Method in brief: (§3)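 JB523 GFP biosensor in LB/0.4% NaCl at OD590 0.1 with tetracycline 100 µg/ml final; compounds co-added with C6-HSL (5 µM). Plates kept 24 h at 30 °C, then GFP read at 485/510 nm. Each compound tested in twelve wells, assay repeated at least three times.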

[11] = target: T1, Transcriptional activator protein LuxR (Aliivibrio fischeri); assay: (§4) Antagonist activity at Vibrio fischeri LuxR-mediated quorum sensing expressed in Escherichia coli JB523 assessed as inhibition of C6-HSL-induced GFP expression after 24 hrs by reporter gene assay; assay type: functional; method in brief: as §3
[12] = target: T2, Transcriptional activator protein LuxR (Aliivibrio fischeri, UniProt P12746); assay: as §4; assay type: functional; method in brief: as §3
T2 sequence (P12746 whole entry): T1 sequence (whole entry)

[13] = system: Pseudomonas aeruginosa; assay: Antimicrobial activity against Pseudomonas aeruginosa PAO1 assessed as reduction of cell viability at 1 mM after 24 hrs by CTB staining; assay type: functional, organism-based
Method in brief: (§5)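 Overnight MH cultures were centrifuged, resuspended in 2× MH and set to OD590 0.1. Cells adhered 4 h at 37 °C, wells were washed with saline, then compound in 2× MH was added for 20 h at 37 °C. Viable cells were read by resazurin (CTB) fluorescence after 60 min (ex 535/em 590) as % of untreated biofilm; 12 wells, ≥2 repeats.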

[14] = target: T1, Transcriptional activator protein LuxR (Aliivibrio fischeri); assay: Agonist activity at Vibrio fischeri LuxR-mediated quorum sensing expressed in Escherichia coli JB523 assessed as GFP expression at 0.25 mM after 24 hrs by reporter gene assay; assay type: functional
Method in brief: (§6)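 E. coli JB523 (pJBA130, luxR-PluxI–GFP) overnight culture diluted to OD590 0.1 in LB with 0.4% NaCl, tetracycline 100 µg/ml final. Compounds 100–1000 µM added without signal; C6-HSL (5 µM) as positive control, water as negative. 24 h at 30 °C; GFP fluorescence ex 485/em 510 nm. Twelve wells per compound, ≥3 repeats.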

[15] = system: Pseudomonas aeruginosa; assay: Agonist activity at Pseudomonas aeruginosa QSIS2 LasR-mediated quorum sensing co-expressing SacB1 assessed as luminescence at 0.5 mM after 24 hrs by reporter gene assay; assay type: functional
[16] = system: Burkholderia cenocepacia; assay: Antimicrobial activity against Burkholderia cenocepacia LMG16656 assessed as reduction of cell viability at 1 mM after 24 hrs by CTB staining; assay type: functional, organism-based; method in brief: as §5
[17] = target: T1, Transcriptional activator protein LuxR (Aliivibrio fischeri); assay: Antagonist activity at Vibrio fischeri LuxR-mediated quorum sensing expressed in Escherichia coli JB523 assessed as inhibition of C6-HSL-induced GFP expression at 0.1 mM after 24 hrs by reporter gene assay; assay type: functional; method in brief: as §3
[18] = target: T1, Transcriptional activator protein LuxR (Aliivibrio fischeri); assay: Antagonist activity at Vibrio fischeri LuxR expressed in Escherichia coli JB523 assessed as inhibition of C6-HSL-induced GFP expression at 0.5 mM after 24 hrs by reporter gene assay; assay type: functional; method in brief: as §3
[19] = system: Pseudomonas aeruginosa; assay: Agonist activity at Pseudomonas aeruginosa QSIS2 LasR-mediated quorum sensing co-expressing SacB1 assessed as luminescence at 0.1 mM after 24 hrs by reporter gene assay; assay type: functional
[20] = system: Burkholderia cenocepacia; assay: Antimicrobial activity against Burkholderia cenocepacia LMG16656 assessed as inhibition of biofilm formation at 1 mM after 24 hrs by crystal violet staining; assay type: functional; details: LMG16656, 24 h; method in brief: as §2
[21] = system: Pseudomonas aeruginosa; assay: Antimicrobial activity against Pseudomonas aeruginosa PAO1 assessed as reduction of biofilm biomass at 1 mM incubated for 24 hrs post-biofilm growth by crystal violet staining; assay type: functional; design: scale not given: the % may be the effect or the level left
Method in brief: (§7)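 Mature-biofilm treatment: biofilms grown 24 h at 37 °C without compound, rinsed with saline, then fresh medium containing compound added for a further 24 h at 37 °C. Biomass measured by crystal violet (methanol fixation, acetic acid elution, A590). Reported as % of control biofilm; twelve wells, ≥2 repeats.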

[22] = system: Pseudomonas aeruginosa; assay: Antimicrobial activity against Pseudomonas aeruginosa PAO1 assessed as reduction of cell viability at 1 mM incubated for 24 hrs post-biofilm growth by CTB staining; assay type: functional
Method in brief: (§8)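 Biofilms were grown 24 h at 37 °C in 2× MH (inoculum OD590 0.1) without compound. Wells were rinsed with saline, fresh medium with compound was added, and plates were held a further 24 h at 37 °C. Metabolically active cells were measured by CTB resazurin fluorescence after 60 min (ex 535/em 590) as % of control biofilm; n ≥ 24.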

[23] = system: Pseudomonas aeruginosa; assay: Antagonist activity at Pseudomonas aeruginosa QSIS2 LasR-mediated quorum sensing co-expressing SacB1 assessed as inhibition of 3-oxo-C12-HSL-induced luminescence at 0.1 mM after 24 hrs by reporter gene assay; assay type: functional
[24] = target: T1, Transcriptional activator protein LuxR (Aliivibrio fischeri); assay: Agonist activity at Vibrio fischeri LuxR-mediated quorum sensing expressed in Escherichia coli JB523 assessed as GFP expression at 0.5 mM after 24 hrs by reporter gene assay; assay type: functional; method in brief: as §6
[25] = Cytotoxicity against human MRC5 cells after 3 days by resazurin reduction assay; assay type: cell-based
Method in brief: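 MRC-5 SV2 human lung fibroblasts in Earle's MEM with 5% FCSi, about 10^4 cells per well, exposed for 3 days at 37 °C and 5% CO2. Viability read by resazurin fluorescence (ex 550/em 590 nm) as % reduction versus untreated wells; CC50 derived.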

[26] = system: Pseudomonas aeruginosa; assay: Antibacterial activity against Pseudomonas aeruginosa PAO1 after 20 hrs by broth microdilution assay; assay type: functional; details: PAO1, 20 h; method in brief: as §1
[27] = system: Burkholderia cenocepacia; assay: Antimicrobial activity against Burkholderia cenocepacia LMG16656 assessed as reduction of biofilm biomass at 1 mM incubated for 24 hrs post-biofilm growth by crystal violet staining; assay type: functional, organism-based; method in brief: as §7
[28] = system: Pseudomonas aeruginosa; assay: Antagonist activity at Pseudomonas aeruginosa QSIS2 LasR-mediated quorum sensing co-expressing SacB1 assessed as inhibition of 3-oxo-C12-HSL-induced luminescence at 0.5 mM after 24 hrs by reporter gene assay; assay type: functional
[29] = target: T1, Transcriptional activator protein LuxR (Aliivibrio fischeri); assay: Agonist activity at Vibrio fischeri LuxR-mediated quorum sensing expressed in Escherichia coli JB523 assessed as GFP expression at 0.1 mM after 24 hrs by reporter gene assay; assay type: functional; method in brief: as §6
[30] = system: Burkholderia cenocepacia; assay: Antimicrobial activity against Burkholderia cenocepacia LMG16656 assessed as reduction of cell viability at 1 mM incubated for 24 hrs post-biofilm growth by CTB staining; assay type: functional, organism-based; method in brief: as §8
[31] = target: T1, Transcriptional activator protein LuxR (Aliivibrio fischeri); assay: Agonist activity at Vibrio fischeri LuxR-mediated quorum sensing expressed in Escherichia coli JB523 assessed as GFP expression at 1 mM after 24 hrs by reporter gene assay; assay type: functional; method in brief: as §6

CCCCCCCCc1cn(C2CCOC2=O)nn1 (stereo unspecified)
MIC [1]: 5000 µM (≈ 1330 µg/mL) | Activity [2]: Dose-dependent effect | inhibition [3]: inactive | inhibition [4]: inactive | MIC [5]: 2500 µM (≈ 663 µg/mL) | inhibition [6]: inactive | MIC [7]: 2500 µM (≈ 663 µg/mL) | Activity [8]: 29% | Activity [9]: inactive | inhibition [10]: 71.6% | inhibition [11]: Dose-dependent effect | IC50 [12]: 308 µM | Activity [13]: Active | Activity [14]: inactive | Activity [15]: 19.4% | Activity [16]: Active | inhibition [17]: 34.1% | inhibition [18]: 59.8% | Activity [19]: inactive | inhibition at 1000 µM [20]: 68% | Activity [21]: 38% | Activity [22]: 28% | inhibition [23]: inactive | Activity [24]: 5.2% | CC50 at 72 h [25]: > 1000 µM | MIC [26]: 2500 µM (≈ 663 µg/mL) | Activity [27]: Active | inhibition [28]: inactive | Activity [29]: inactive | Activity [30]: Active | Activity [31]: 10.6%

O=C1OCCC1n1cc(CCc2ccccc2)nn1 (stereo unspecified)
MIC [1]: 10000 µM (≈ 2570 µg/mL) | Activity [2]: Dose-dependent effect | inhibition [3]: 25.3% | inhibition [4]: 43.2% | MIC [5]: 5000 µM (≈ 1290 µg/mL) | inhibition at 1000 µM [6]: 40% | MIC [7]: 5000 µM (≈ 1290 µg/mL) | Activity [8]: 81.4% | Activity [9]: 41.5% | inhibition [10]: 29.2% | inhibition [11]: Dose-dependent effect | Activity [13]: Active | Activity [14]: inactive | Activity [15]: 67.2% | Activity [16]: Active | inhibition [17]: inactive | inhibition [18]: 25.7% | Activity [19]: 39.1% | inhibition at 1000 µM [20]: 40% | Activity [21]: 36% | Activity [22]: 37% | inhibition [23]: 15.8% | Activity [24]: inactive | CC50 at 72 h [25]: > 1000 µM | MIC [26]: 2500 µM (≈ 643 µg/mL) | Activity [27]: Active | inhibition [28]: 35.2% | Activity [29]: inactive | Activity [30]: Active | Activity [31]: inactive

CCCCCCCCCCCCc1cn(C2CCOC2=O)nn1 (stereo unspecified)
MIC [1]: 2500 µM (≈ 804 µg/mL) | Activity [2]: Dose-dependent effect | inhibition [3]: 12.8% | inhibition [4]: 36.5% | MIC [5]: 2500 µM (≈ 804 µg/mL) | inhibition at 1000 µM [6]: 46% | MIC [7]: 2500 µM (≈ 804 µg/mL) | Activity [8]: 45.5% | Activity [9]: 32% | inhibition [10]: 34.4% | inhibition [11]: Dose-dependent effect | Activity [13]: Active | Activity [14]: inactive | Activity [15]: 43.8% | Activity [16]: Active | inhibition [17]: inactive | inhibition [18]: 23.7% | Activity [19]: 28.7% | inhibition at 1000 µM [20]: 70% | Activity [21]: Active | Activity [22]: Active | inhibition [23]: 10.6% | Activity [24]: inactive | CC50 at 72 h [25]: 670 µM | MIC [26]: 2500 µM (≈ 804 µg/mL) | Activity [27]: Active | inhibition [28]: 30.9% | Activity [29]: inactive | Activity [30]: Active | Activity [31]: inactive
